From PubChem BioAssay
Only some compounds are listed: those with a hit (about 3.9% of all), similar ones and a draw of the others.
TAAR1 antag = human TAAR1 antagonism; Q96RJ0; CHO RD-HGA16 TAAR1, Fluo-8 calcium fluorescence, antagonist; inhibition, % at 3 µM; hit rate 1.5% among 360,000; AID 624466;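 active = inhibition above a per-plate cutoff, the mean inhibition of test compounds on that plate plus 3 SD, cut at about 49% in these data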;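 also: 0% = DMSO plus EC80 beta-PEA response and 100% = DMSO alone without agonist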
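Test system: hTAAR1-expressing CHO RD-HGA16 cells, Gα16-coupled; Probe or stimulus: EC80 β-phenethylamine stimulus; Compound dosing: single nominal final test compound concentration of 3 µM; Timing: 140 s kinetic read after compound, 140 s after agonist; Signal: Fluo-8 calcium-sensitive fluorescence; Measure: % inhibition of agonist calcium response; Controls: DMSO and EC80 PEA controls.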
CHRM1 antagonist = blocks human M1 muscarinic receptor | CHO-K1 hM1, Fluo-8 calcium fluorescence, ACh EC80 antagonist | inhibition, % at 3 µM | hit rate 1.3% among 360,000 | AID 588852;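 active = percent inhibition above its own plate's cutoff, namely the mean of that plate's compound wells plus 3 SD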;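 also: peak over basal fluorescence ratio during 140 s after agonist addition; 0% = ACh EC80 plus DMSO and 100% = DMSO alone without agonist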
TAAR1 ag = agonists of human TAAR1; CHO RD-HGA16 TAAR1, Fluo-8 calcium fluorescence; vehicle wells 0%, saturating PEA agonist 100%; hit rate 0.99% among 360,000; activation, % at 3 µM; AID 624467; Q96RJ0;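 active = activation above the mean activation of all test compounds in the run plus 3 SD, cut at about 38% in these data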
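Assay system: CHO-derived RD-HGA16 cells with stable Gα16 and human TAAR1; timing: 17-24 h seeding, 75 min 37 °C dye, 30 min RT; read-out: % activation from peak over basal fluorescence ratio, DMSO-to-PEA scaled; measured by: kinetic Fluo-8 calcium fluorescence; benchmarks: low control DMSO, high control PEA (EC100); doses: 3 µM single concentration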
CHRM1 PAM = potentiates human M1 receptor response to acetylcholine; P11229; CHO-K1 hM1, Fluo-8 calcium fluorescence, ACh EC20; 0% = ACh EC20, 100% = maximal ACh; activation, % at 3 µM; hit rate 0.088% among 360,000; in the data active = activation above about 19%, passing the limit was not always enough
m5-HT2A agonist = mouse HTR2A agonism via beta-arrestin recruitment. P35363. CHO-K1 mHTR2A beta-arrestin complementation, luminescence; percent of 30 µM serotonin response. hit rate 0.66% among 360,000. activation, % at 7.6 µM;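 active = activation above a run cutoff, the mean activation of all tested compounds plus 3 SD, cut at about 14% in these data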;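 also: 0% = plate median of compound wells and 100% = 30 µM serotonin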
Target sequence (P35363 whole entry, looked up): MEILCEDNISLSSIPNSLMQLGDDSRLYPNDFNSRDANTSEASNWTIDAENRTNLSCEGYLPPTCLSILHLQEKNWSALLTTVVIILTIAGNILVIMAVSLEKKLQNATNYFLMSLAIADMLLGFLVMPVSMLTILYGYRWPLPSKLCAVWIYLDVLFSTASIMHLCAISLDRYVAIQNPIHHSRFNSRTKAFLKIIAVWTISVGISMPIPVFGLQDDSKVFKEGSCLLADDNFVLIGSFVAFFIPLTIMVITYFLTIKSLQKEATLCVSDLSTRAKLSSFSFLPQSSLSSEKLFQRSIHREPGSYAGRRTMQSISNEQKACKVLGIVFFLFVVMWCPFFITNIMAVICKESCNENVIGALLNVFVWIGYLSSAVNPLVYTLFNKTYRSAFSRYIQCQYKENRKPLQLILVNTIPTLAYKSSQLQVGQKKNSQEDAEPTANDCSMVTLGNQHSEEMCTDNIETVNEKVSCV
M1 ag = human M1 muscarinic receptor agonism | CHO-K1 hM1, Fluo-8 calcium fluorescence, agonist mode; 0% DMSO, 100% acetylcholine EC100 | activation, % at 3 µM | hit rate 0.33% among 360,000;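 active = activation above the run's mean compound activation plus 3 SD, cut at about 16% in these data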;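 also: peak over basal fluorescence ratio within a 140 s kinetic read after compound addition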
nonsel antag count = nonselective antagonism, TAAR1 counter-screen. shares compounds with TAAR1 antag. counterscreen cell line, calcium fluorescence, antagonist mode. inhibition, % at 3 µM. hit rate 77% among 2,400. AID 651780; in the data active = inhibition above about 22%;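 also: CHO-Ga16 host cells stimulated with ATP at an EC80 level; 0% = agonist EC80 plus vehicle and 100% = vehicle without agonist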
TAAR1 ant conf = human TAAR1 antagonism, confirmed; shares compounds with TAAR1 antag; TAAR1-expressing cells, fluorescence antagonist read-out; inhibition, % at 3 µM; hit rate 40% among 2,400; AID 651785; in the data active = inhibition above about 49%;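 also: CHO-Ga16 host cells challenged with agonist PEA near its EC80; 0% = agonist at EC80 plus vehicle and 100% = vehicle with no agonist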
Ga16 nonsel ag = nonselective Ga16 agonist in TAAR1 antagonist counter-screen. Ga16-expressing cells, calcium fluorescence, agonist counterscreen. hit rate 18% among 2,400. activation, % at 3 µM. AID 651953. shares compounds with TAAR1 antag; in the data active = activation above about 12%;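 also: 0% = vehicle wells and 100% = saturating stimulus response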
TAAR1 ag count = counter-screen for human TAAR1 antagonists: TAAR1 agonists | shares compounds with TAAR1 antag | hTAAR1 cell line, fluorescence activation, agonist mode | activation, % at 3 µM | hit rate 2% among 2,400; in the data active = activation above about 37%;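 also: CHO cells stably expressing TAAR1 with calcium dye readout; 0% = DMSO vehicle and 100% = full agonist response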
* = called active by the depositor; / = no result shown.

SMILES	TAAR1 antag	CHRM1 antagonist	TAAR1 ag	CHRM1 PAM	m5-HT2A agonist	M1 ag	nonsel antag count	TAAR1 ant conf	Ga16 nonsel ag	TAAR1 ag count
O=C(NCCN1CCOCC1)c1ccccc1N1C(=O)[C@@H]2Cc3c([nH]c4ccccc34)C(c3ccc(F)cc3)N2C1=O (some centres not stated)	49.9*	-2.0	12.1	-5.3	0.8	-2.1	13.2	22.2	3.2	6.6
CC(/C=N/NC(=O)c1nnn(-c2nonc2N)c1C(C)C)=C\c1ccccc1	15.3	-8.4	8.0	7.5	0.3	6.9	/	/	/	/
COC(=O)c1cccc(S(=O)(=O)N(Cc2ccco2)Cc2cc3ccc(OC)cc3[nH]c2=O)c1	56.6*	22.6	21.0	-18.8	-0.5	-5.7	33.5*	57.2*	10.3	6.5
COc1ccc(-c2coc3c(C(=O)Nc4cccnc4)cccc23)c(C)c1	37.8	22.6	2.1	-18.3	-5.2	-2.2	/	/	/	/
COc1ccc(C2=NOC(C(=O)N3CCN(c4ccccc4OC)CC3)C2)cc1 (configuration not stated)	50.9*	2.8	9.9	-7.5	0.3	-0.3	21.1	23.1	7.9	8.3
CC(NCC(O)COc1ccc2ccccc2c1)c1ccccc1 (configuration not stated)	31.6	-7.0	31.3	15.4	-11.2	-1.8	/	/	/	/
O=C1CCC(C(=O)OCc2cc(=O)oc3ccc4ccccc4c23)=NN1	-1.0	-3.7	4.0	3.7	-1.9	-3.7	/	/	/	/
CC1(c2ccccc2)NC(=O)N(CC(=O)Nc2cccc(/C=C/c3ccccn3)c2)C1=O (configuration not stated)	49.5*	1.1	8.5	2.8	2.6	-3.5	15.4	33.2	6.1	10.0
COc1cc(/C=C2/SC(=S)N(CCC(=O)Nc3cccnc3)C2=O)cc(OC)c1OC	59.5*	-3.9	11.3	-6.2	1.8	-0.5	30.0*	51.0*	10.3	16.2
CC(C(=O)Nc1nc(-c2ccc(F)cc2)cs1)N1C(=O)C2CC=CCC2C1=O (configuration not stated)	78.0*	32.3	19.4	-12.1	11.1	-0.3	40.3*	65.1*	12.4*	11.8
CN(Cc1ccccc1)C(=O)c1ccc(NC(=O)C2CCN(C(=O)OC(C)(C)C)CC2)cc1	59.6*	1.5	23.2	-1.8	6.6	-3.2	46.8*	42.5	14.3*	14.0
CCN(CC)S(=O)(=O)c1ccc(/C=C/C(=O)Nc2cccc(F)c2)cc1	57.7*	4.0	10.0	-2.3	-6.0	-1.7	39.3*	61.9*	10.1	7.1
COc1ccc(OC)c(CN2CCCC(C(=O)N3CCCCC3)C2)c1 (configuration not stated)	106.2*	4.4	-3.0	-1.1	2.7	-13.3	11.9	1.0	1.2	7.0
Cc1ccc(C(=O)NCCc2nnc3ccc(NCCCN4CCOCC4)nn23)cc1	-29.8	-1.7	14.5	6.8	3.4	-4.3	/	/	/	/
CCOc1ccc(S(=O)(=O)N(CC(=O)NCc2cccnc2)c2ccc(F)cc2)cc1	64.9*	8.8	19.8	0.5	4.7	-5.8	28.7*	49.3*	12.8*	15.9
O=C(O)c1ccc(-c2sc(Nc3ccccc3)n[n+]2-c2ccc(F)cc2)cc1	/	-0.3	/	5.3	-4.9	-4.7	/	/	/	/
O=C(O)CSc1c(-c2ccccc2)[nH]c2ccccc12	-8.2	-5.2	3.2	2.6	2.4	-5.2	/	/	/	/
O=C(CSc1nc(N2CCOCC2)nc(N2CCOCC2)n1)Nc1ccccc1F	0.8	8.1	3.9	0.6	-0.2	-2.2	/	/	/	/
CC(=O)c1ccc(NC(=O)CSc2nnc(Cn3cnc4ccccc43)o2)cc1	-4.9	-5.5	0.9	5.2	-1.0	-6.0	/	/	/	/
CCN(CC)S(=O)(=O)c1ccc(Nc2nc3ccccc3n3nnnc23)cc1	48.9*	-17.3	10.5	-1.4	-3.4	10.9	22.9*	41.6	10.2	15.3
Cc1cccc2c1NC(=O)C2(O)N1CCCC(C)C1 (configuration not stated)	-14.9	-20.2	0.3	9.8	11.7	-3.2	/	/	/	/
CC(NC(=O)c1cc(COc2ccc(-n3cncn3)cc2)on1)c1ccc(F)cc1 (configuration not stated)	-11.4	-8.7	4.5	6.1	0.9	-4.6	/	/	/	/
O=C(c1ccco1)N1CCN(C(=O)c2ccco2)CC1	-22.6	11.5	-0.1	-5.8	10.7	-0.7	/	/	/	/
CCc1ccccc1NC(=O)C1CC(c2ccc(OC)cc2)=NO1 (configuration not stated)	102.6*	5.8	-1.9	-8.2	-6.9	-4.3	14.5	7.0	4.5	6.2
Cn1ccs/c1=N\C(=O)Nc1cccc(C(F)(F)F)c1	5.1	-0.2	-0.4	-3.1	5.1	-2.6	/	/	/	/
SMILES	TAAR1 antag	CHRM1 antagonist	TAAR1 ag	CHRM1 PAM	m5-HT2A agonist	M1 ag	nonsel antag count	TAAR1 ant conf	Ga16 nonsel ag	TAAR1 ag count
O=C1c2ccccc2C(c2nnnn2Cc2ccccc2)N1CCc1c[nH]c2ccccc12 (configuration not stated)	72.0*	/	17.2	/	0.6	/	39.5*	61.7*	10.2	13.9
CC(=O)c1cccc(NC(=O)c2ccc(-c3ccccc3[N+](=O)[O-])o2)c1	61.8*	8.2	32.0	-9.8	-4.5	0.4	24.0*	43.2	17.9*	17.9
O=C(NCc1ccccn1)c1cc(Cl)ccc1OCc1ccccc1	15.9	5.1	2.5	-2.6	-4.2	-3.9	/	/	/	/
CC1CC(=O)Nc2ccccc2N1C(=O)Cn1cnc2ccccc2c1=O (configuration not stated)	-7.9	4.8	0.1	1.8	-2.6	-3.1	/	/	/	/
O=C(O)c1cc(-c2ccc(Cl)cc2)n(-c2cccc(Cl)c2)n1	-6.9	-7.5	5.3	9.6	8.2	-2.8	/	/	/	/
O=[N+]([O-])c1cc(-c2ncccn2)cs1	-14.2	-11.9	1.7	14.9	-3.1	-7.1	/	/	/	/
CCCCCNC(=O)c1ccc(NC(=O)CC2SC(N3CCCC3)=NC2=O)cc1 (configuration not stated)	-22.4	-11.5	2.7	3.6	-3.6	-5.0	/	/	/	/
C=CC(=O)NC(NC(=O)C=C)c1ccccc1F	-18.6	-7.6	4.8	4.2	6.9	-0.4	/	/	/	/
CC1CCCCC1NC(=O)c1ccc(-n2cncn2)cc1 (configuration not stated)	92.9*	-1.9	-2.9	0.2	-3.3	-1.3	12.7	4.9	7.6	5.4
